Experimental data from ChEMBL document CHEMBL4706575, “Nonpeptidic quinazolinone derivatives as dual nucleotide-binding oligomerization domain-like receptor 1/2 antagonists for adjuvant cancer chemotherapy” (Eur J Med Chem, 2020).
Active and inactive are the calls of the source. No cut-off for these calls is given here.

Key:
[1] = target: T1, Nucleotide-binding oligomerization domain-containing protein 2 (Homo sapiens, UniProt Q9HC29); assay: Antagonist activity at NOD2 in human THP-1 cells assessed as inhibition of MDP-induced IkappaBalpha degradation preincubated for 1 hr followed by MDP addition and measured after 30 mins by Western blot analysis; format: cell-based; conditions: filed as antagonist, dose 1-10 µM, time 1.5 hrs
T1 sequence (Q9HC29 whole entry, the tested form may be a part): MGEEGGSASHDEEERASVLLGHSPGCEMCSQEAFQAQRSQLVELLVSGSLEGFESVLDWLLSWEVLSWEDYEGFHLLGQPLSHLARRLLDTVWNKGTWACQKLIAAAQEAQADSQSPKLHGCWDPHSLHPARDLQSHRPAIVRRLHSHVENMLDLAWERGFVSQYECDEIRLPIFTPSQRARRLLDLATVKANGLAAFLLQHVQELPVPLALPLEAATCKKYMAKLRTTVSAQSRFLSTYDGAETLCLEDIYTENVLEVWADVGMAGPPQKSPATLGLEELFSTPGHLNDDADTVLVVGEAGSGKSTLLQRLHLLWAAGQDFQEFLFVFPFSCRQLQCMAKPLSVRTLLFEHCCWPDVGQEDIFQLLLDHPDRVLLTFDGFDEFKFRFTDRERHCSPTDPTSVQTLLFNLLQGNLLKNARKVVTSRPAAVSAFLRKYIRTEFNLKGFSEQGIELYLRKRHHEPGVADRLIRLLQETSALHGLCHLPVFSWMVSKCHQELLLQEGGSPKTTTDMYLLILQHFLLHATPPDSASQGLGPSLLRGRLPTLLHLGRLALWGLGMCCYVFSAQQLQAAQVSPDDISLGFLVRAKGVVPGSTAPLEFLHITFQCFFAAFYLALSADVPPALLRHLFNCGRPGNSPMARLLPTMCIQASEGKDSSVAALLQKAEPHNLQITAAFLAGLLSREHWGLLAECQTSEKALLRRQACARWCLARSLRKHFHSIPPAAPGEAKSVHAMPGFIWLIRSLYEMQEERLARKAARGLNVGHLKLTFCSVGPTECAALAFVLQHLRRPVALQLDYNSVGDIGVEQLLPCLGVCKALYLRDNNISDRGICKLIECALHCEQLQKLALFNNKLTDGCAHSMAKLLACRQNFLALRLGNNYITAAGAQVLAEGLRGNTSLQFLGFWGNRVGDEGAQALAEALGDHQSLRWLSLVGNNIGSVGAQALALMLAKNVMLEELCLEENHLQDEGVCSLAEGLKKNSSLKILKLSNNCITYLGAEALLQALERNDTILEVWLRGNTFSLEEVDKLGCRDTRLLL
Outline: (§1)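 Serum-starved THP-1 cells pretreated with compound (1.0 or 10 µM) or without for 1 h. Then C12-iE-DAP 500 ng/mL (NOD1) or MDP (NOD2) for 30 min. Lysed in cold whole-cell buffer. Western blot for IκBα and for total and phospho RIP2, IKKα/β, p65, JNK, p38 and ERK1/2. β-actin as loading control.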

[2] = target: T1, Nucleotide-binding oligomerization domain-containing protein 2; assay: Antagonist activity at NOD2 in human THP-1 cells assessed as inhibition of MDP-induced increase in p65 phosphorylation preincubated for 1 hr followed by MDP addition and measured after 30 mins by Western blot analysis; format: cell-based; conditions: filed as antagonist, dose 1-10 µM, time 1.5 hrs; outline: as §1
[3] = target: T2, Nucleotide-binding oligomerization domain-containing protein 1 (Homo sapiens) (UniProt Q9Y239); assay: Antagonist activity at NOD1 in human THP-1 cells assessed as inhibition of C12-iE-DAP-induced TNFalpha mRNA expression preincubated for 1 hr followed by C12-iE-DAP addition and measured after 90 mins by qRT-PCR analysis; format: cell-based; conditions: filed as antagonist, dose 1-10 µM, time 150.0 min
T2 sequence (whole entry): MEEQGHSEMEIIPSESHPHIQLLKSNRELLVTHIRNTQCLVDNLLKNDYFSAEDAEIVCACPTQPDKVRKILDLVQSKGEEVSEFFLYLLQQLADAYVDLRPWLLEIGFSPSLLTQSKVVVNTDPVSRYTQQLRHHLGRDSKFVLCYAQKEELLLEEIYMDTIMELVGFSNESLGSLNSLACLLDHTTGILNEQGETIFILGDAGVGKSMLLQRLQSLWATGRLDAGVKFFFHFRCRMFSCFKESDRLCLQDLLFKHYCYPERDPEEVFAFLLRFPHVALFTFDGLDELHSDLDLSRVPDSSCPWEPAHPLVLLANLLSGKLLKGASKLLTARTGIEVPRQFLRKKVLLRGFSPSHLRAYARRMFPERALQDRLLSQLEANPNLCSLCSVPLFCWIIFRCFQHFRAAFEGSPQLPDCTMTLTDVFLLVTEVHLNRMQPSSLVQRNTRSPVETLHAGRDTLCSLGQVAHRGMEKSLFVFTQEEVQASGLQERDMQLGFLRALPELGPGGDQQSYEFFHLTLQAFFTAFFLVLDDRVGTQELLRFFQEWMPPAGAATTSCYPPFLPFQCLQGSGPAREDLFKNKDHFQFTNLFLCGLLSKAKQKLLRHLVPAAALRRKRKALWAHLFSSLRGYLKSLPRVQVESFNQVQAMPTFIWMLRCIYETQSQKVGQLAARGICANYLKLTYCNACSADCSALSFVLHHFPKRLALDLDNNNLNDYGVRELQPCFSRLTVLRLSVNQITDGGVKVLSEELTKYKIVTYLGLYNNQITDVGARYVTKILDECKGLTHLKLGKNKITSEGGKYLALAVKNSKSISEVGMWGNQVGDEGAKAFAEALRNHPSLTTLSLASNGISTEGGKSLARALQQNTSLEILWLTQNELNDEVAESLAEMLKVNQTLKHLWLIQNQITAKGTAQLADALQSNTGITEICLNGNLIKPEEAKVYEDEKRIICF
Outline: (§2)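 THP-1 cells in RPMI-1640 with 10% FBS, treated with compound (1.0 or 10 µM) or vehicle for 1 h. Then stimulated 90 min with C12-iE-DAP 500 ng/mL (NOD1) or MDP (NOD2). IL-6, TNF-α and IL-8 mRNA measured by qRT-PCR. Mean ± SD, n = 6, two-tailed t-test.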

[4] = Half life in mouse liver microsomes at 1.25 uM preincubated for 5 mins followed by NADPH generating system addition and measured for 120 mins by LC-MS/MS analysis; format: ADME, Microsome
Outline: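 Mouse liver microsomes (1.25 mg/mL protein) in 100 mM phosphate pH 7.4 with 1.25 µM compound, preincubated 5 min at 37 °C. Reaction started with NADPH-generating system (1 mM NADP, 10 mM MgCl2, 10 mM G6P, 0.5 U/mL G6PDH). Sampled at 0–120 min, quenched with MeOH/ACN 1:1, analysed by LC-MS/MS.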

[5] = target: T2, Nucleotide-binding oligomerization domain-containing protein 1 (Homo sapiens); assay: Antagonist activity at NOD1 in human THP-1 cells assessed as inhibition of C12-iE-DAP-induced IkappaBalpha degradation at 1 to 10 uM preincubated for 1 hr followed by C12-iE-DAP addition and measured after 30 mins by Western blot analysis; format: cell-based; conditions: filed as antagonist, dose 1-10 µM, time 1.5 hrs; outline: as §1
[6] = target: T2, Nucleotide-binding oligomerization domain-containing protein 1 (Homo sapiens); assay: Antagonist activity at NOD1 in human THP-1 cells assessed as inhibition of C12-iE-DAP-induced IL6 mRNA expression preincubated for 1 hr followed by C12-iE-DAP addition and measured after 90 mins by qRT-PCR analysis; format: cell-based; conditions: filed as antagonist, dose 1-10 µM, time 150.0 min; outline: as §2
B16-F10 = assay: Potentiation of paclitaxel-induced antitumor activity against mouse B16-F10 cells implanted in C57BL/6 mouse assessed as tumor growth inhibition at 50 mg/kg, iv administered every other day for 15 days measured 24 hrs post last dose (reference value: 64.07%); format: functional; conditions: 384 h, time 16 day, read-out: TGI
[7] = target: T2, Nucleotide-binding oligomerization domain-containing protein 1 (Homo sapiens); assay: Antagonist activity at NOD1 in human THP-1 cells assessed as inhibition of C12-iE-DAP-induced IL8 mRNA expression preincubated for 1 hr followed by C12-iE-DAP addition and measured after 90 mins by qRT-PCR analysis; format: cell-based; conditions: filed as antagonist, dose 1-10 µM, time 150.0 min; outline: as §2
[8] = target: T1, Nucleotide-binding oligomerization domain-containing protein 2; assay: Antagonist activity at NOD2 in human THP-1 cells assessed as inhibition of MDP-induced increase in IKKalpha/beta phosphorylation preincubated for 1 hr followed by MDP addition and measured after 30 mins by Western blot analysis; format: cell-based; conditions: filed as antagonist, dose 1-10 µM, time 1.5 hrs; outline: as §1
[9] = target: T2, Nucleotide-binding oligomerization domain-containing protein 1 (Homo sapiens); assay: Antagonist activity at NOD1 in HEK-Blue hNOD1 cells assessed as inhibition of C12-iE-DAP-induced NFkappaB activation-mediated SEAP release at 5 uM preincubated for 3 hrs followed by C12-iE-DAP addition and measured after 20 hrs by spectrophotometric method relative to control; format: cell-based; conditions: filed as antagonist, time 23.0 hrs

Question: With `O=C(NCCCOc1ccc(C(F)(F)F)cc1)c1cc2ncn(CC(=O)N3CCCC(F)(F)C3)c(=O)c2cc1-c1cccc(Cl)c1` as the molecule, how does the inhibition [1] read?
Answer: The inhibition was “Dose-dependent effect”.

Question: What about the inhibition [2] of the same molecule?
Answer: The inhibition was “Dose-dependent effect”.

Question: What about the inhibition [3] of the same molecule?
Answer: Its inhibition is “Dose-dependent effect”.

Question: What about the half-life at 1.25 µM [4] of the same molecule?
Answer: Its half-life at 1.25 µM is 1.13 h.

Question: And the inhibition [5]?
Answer: Its inhibition is “Active”.

Question: And the inhibition [6]?
Answer: The inhibition was “Dose-dependent effect”.

Question: And the inhibition in vivo at 50 mg/kg (B16-F10)?
Answer: The inhibition in vivo at 50 mg/kg was 85.5%.

Question: What about the inhibition [7] of the same molecule?
Answer: Its inhibition is “Dose-dependent effect”.

Question: And the inhibition [8]?
Answer: Its inhibition is “Dose-dependent effect”.

Question: What about the inhibition [9] of the same molecule?
Answer: The inhibition was 91.4%.
